Experimental data collected from several papers.
Compare with care: the assays were run in different laboratories.

| SMILES | cell line | effect on | technique | time | IC50 [µM] |
| --- | --- | --- | --- | --- | --- |
| CCCCc1ccc2[nH]c(NC(=O)OC)nc2c1 | HN-6 | cell growth or viability | – | 72 h | 0.126 |
| CC(C)(C)C1=CC(=NNc2ccc(C#N)cc2)C=C(C(C)(C)C)C1=O | human Fibroblast | cell growth or viability | resazurin | 24 h | > 100 |
| Cc1cc(O)c2c(c1)C(=O)c1cccc(O)c1C2=O | HK-2 | cell growth or viability | MTT | 24 h | > 500 |
| CCN1CCN(c2ccc(Nc3cc(N(C)C(=O)Nc4c(Cl)c(OC)cc(OC)c4Cl)ncn3)cc2)CC1 | KATO III | cell growth or viability | ATP luminescence | 96 h | 0.00222 |
| CC(C)C[C@H](NC(=O)[C@H](Cc1ccccc1)NC(=O)c1cnccn1)B(O)O | RERF-LC-Ad2 | cell growth or viability | ATP luminescence | – | 0.022 |
| Nc1ccc(Cl)c[n+]1[Pt-2]([Cl])([Cl])[n+]1cc(Cl)ccc1N | BEAS-2B | cell growth or viability | MTT | 24 h | 10.3 |
| O=C(O)CCCc1ccccc1 | BCPAP | cell growth or viability | MTT | 72 h | > 50 |
| COc1cc([C@@H]2c3cc4c(cc3[C@@H](O[C@@H]3O[C@@H]5CO[C@@H](C)O[C@H]5[C@H](O)[C@H]3O)[C@H]3COC(=O)[C@H]23)OCO4)cc(OC)c1O | BEAS-2B | cell growth or viability | – | – | 11.2 |
| COC(=O)CN=c1scc(-c2ccccc2)n1-c1ccccc1C | Panc 02.03 | cell growth or viability | MTT | 72 h | > 100 |
| COc1ccc2[nH]cc(S(C)(=O)=Nc3cc(OC)c(OC)c(OC)c3)c2c1 (centres unmarked) | C4-2 | cell growth or viability | MTT | 48 h | > 40 |
| CC(C)(C=O)Cc1cc(C(C)(C)C)c(O)c(C(C)(C)C)c1 | HN-6 | cell growth or viability | – | 72 h | > 20 |
| COc1cc(O)c2c(c1)C(=O)c1cc(C)cc(O)c1C2=O | HK-2 | cell growth or viability | MTT | 24 h | > 500 |
| COC(C)(C)CCC[C@](C)(O)[C@H]1CC[C@]2(C)[C@@H]1[C@H](O)C[C@@H]1[C@@]3(C)CC[C@H](O)C(C)(C)[C@@H]3CC[C@]12C | BEAS-2B | cell growth or viability | MTT | 72 h | 24.6 |
| CCN(CC)CCNC(=O)COc1ccc(OC)cc1 | HN-6 | cell growth or viability | – | 72 h | > 20 |
| COc1cccc(Oc2ccccc2NC(=O)CNC(=O)c2cccc3ccccc23)c1 | SK-N-DZ | cell growth or viability | – | – | 0.288 |
| CC(C)(C)C1=CC(=NNC(=O)C2CCCCC2)C=C(C(C)(C)C)C1=O | human Fibroblast | cell growth or viability | resazurin | 24 h | > 100 |
| NCCc1ccc(O)c(O)c1 | HN-6 | cell growth or viability | – | 72 h | > 20 |
| COc1cc(Nc2nccc(-c3cnn4nc(OC)ccc34)n2)cc(C(F)(F)F)c1 | A2058 | cell growth or viability | ATP luminescence | – | 0.19 |
| O=C(O)c1cc(O)c2c(c1)C(=O)c1cccc(O)c1C2=O | HK-2 | cell growth or viability | MTT | 24 h | 210 |

| SMILES | cell line | effect on | technique | time | IC50 [µM] |
| --- | --- | --- | --- | --- | --- |
| COc1ccc2c(c1OC)C(=O)O[C@@H]2[C@H]1c2c(cc3c(c2OC)OCO3)CCN1C | HN-6 | cell growth or viability | – | 72 h | 16.3 |
| CCCCC/C=C\C/C=C\C/C=C\C/C=C\CCCC(=O)C(F)(F)F | MEL-JUSO | cell growth or viability | MTS | 72 h | 22.8 |
| COc1cccc2c1C(=O)c1c(O)c3c(c(O)c1C2=O)C[C@@](O)(C(=O)CO)C[C@@H]3O[C@H]1C[C@H](N)[C@H](O)[C@H](C)O1 | SGC-7901 | cell growth or viability | MTT | 48 h | 0.13 |
| O=C(c1cc(Cc2n[nH]c(=O)c3ccccc23)ccc1F)N1CCN(C(=O)C2CC2)CC1 | KATO III | colony formation | – | – | 2.43 |
| COc1cc2nc(N3CCN(C(=O)c4ccco4)[C@H]4CCCC[C@H]43)nc(N)c2cc1OC (racemic) | HN-6 | cell growth or viability | – | 72 h | 15.6 |
| COc1nc(OCc2cccc(-c3ccccc3)c2C)ccc1CNCCNC(C)=O | HK-2 | cell growth or viability | MTT | – | 1.9 |
| CCN1C(=O)N(c2c(F)c(OC)cc(OC)c2F)Cc2cnc3[nH]c(CN4CCOCC4)cc3c21 | RT-112 | cell growth or viability | ATP luminescence | 96 h | 0.00522 |
| Cn1cc(C(=O)C(=O)NCCc2c[nH]c3ccccc23)c2ccccc21 | C4-2 | cell growth or viability | MTT | – | > 100 |
| COC(=O)CN=c1scc(-c2ccccc2)n1-c1ccccc1 | Panc 02.03 | cell growth or viability | MTT | 72 h | 81.5 |
| Clc1ccc(N2CCN(Cc3c[nH]c4ncccc34)CC2)cc1 | HN-6 | cell growth or viability | – | 72 h | > 20 |
| C(=C\c1c[nH]c2ccccc12)/c1ccc2ccccc2n1 | MDA-MB-468 | cell growth or viability | MTT | – | 11 |
| Nc1ncnc2c1ncn2[C@@H]1O[C@H](CO)[C@@H](O)[C@@H]1O | HN-6 | cell growth or viability | – | 72 h | > 20 |
| O=C(CNC(=O)c1cccc2ccccc12)Nc1ccccc1Oc1ccc(O)cc1 | SK-N-DZ | cell growth or viability | – | – | 0.467 |
| CN1CCN(c2ccc3nc(-c4c(N)c5c(F)cccc5[nH]c4=O)[nH]c3c2)CC1 | RT-112 | cell growth or viability | MTT | 5 days | 0.2 |
| COc1ccc2[nH]cc(C(=O)C(=O)CCCc3c[nH]c4ccccc34)c2c1 | C4-2 | cell growth or viability | MTT | – | > 100 |
| O=C(CNC(=O)c1cccc2ccccc12)Nc1ccccc1Oc1ccccc1 | SK-N-DZ | cell growth or viability | – | – | 0.237 |
| O=C1NCCc2[nH]c(-c3ccncc3)cc21 | LOX IMVI | cell growth or viability | – | – | 3.58 |
| O=C(NCCc1c[nH]c2ccccc12)C(=O)c1c[nH]c2ccc(Br)cc12 | C4-2 | cell growth or viability | MTT | – | > 100 |
| C=C(C)C(=O)Nc1ccc(-c2c(-c3ccc(Oc4nccc(C)n4)c(F)c3)c3c(N)ncnc3n2C)cc1 | KATO III | cell growth or viability | ATP luminescence | 96 h | 0.00129 |
